# Assay results published in ChEMBL document CHEMBL2016576, “Design, synthesis and structure-activity-relationship of 1,5-tetrahydronaphthyridines as CETP inhibitors” (Bioorg Med Chem Lett, 2012).
# Columns and labels:
# [1] = Induction of cortisol synthase mRNA level in human NCI-H295 cells by in vitro branched DNA method; assay type: cell-based
# [2] = biological target: T1, Cholesteryl ester transfer protein (Homo sapiens, UniProt P11597); assay: Inhibition of CETP in human plasma assessed as reduction in fluorescent intensity by fluorescence analysis
# T1 sequence (P11597 whole entry): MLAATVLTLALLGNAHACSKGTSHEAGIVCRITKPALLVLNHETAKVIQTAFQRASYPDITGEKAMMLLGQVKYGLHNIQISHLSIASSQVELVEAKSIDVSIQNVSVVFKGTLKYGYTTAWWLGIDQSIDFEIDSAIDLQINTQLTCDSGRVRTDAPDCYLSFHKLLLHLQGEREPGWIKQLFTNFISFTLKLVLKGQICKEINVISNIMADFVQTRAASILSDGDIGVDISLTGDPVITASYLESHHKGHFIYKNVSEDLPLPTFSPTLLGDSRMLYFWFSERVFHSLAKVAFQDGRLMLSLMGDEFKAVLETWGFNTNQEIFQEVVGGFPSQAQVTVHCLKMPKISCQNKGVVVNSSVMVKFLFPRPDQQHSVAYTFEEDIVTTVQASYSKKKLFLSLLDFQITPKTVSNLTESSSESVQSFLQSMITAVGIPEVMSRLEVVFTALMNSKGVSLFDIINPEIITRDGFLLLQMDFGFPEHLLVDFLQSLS
# [3] = Oral bioavailability in Sprague-Dawley rat at 3 mg/kg after 72 hrs; assay type: ADME, organism-based; conditions: in vivo
# [4] = tested on: Mus musculus; assay: Ex-vivo inhibition of CETP activity in transgenic mouse harboring human CETP/human ApoA1 gene at 30 mg/kg, po measured after 8 hrs; assay type: functional
# Procedure, shortened: (§1)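 Male hCETP/hApoA1 heterozygous dual transgenic mice given 30 mg/Kg orally in corn oil (79.5%)/oleic acid (20%)/labrafil (0.5%); blood taken over an 8 h time course; serum tested ex vivo for CETP activity and in vivo serum HDL-c measured.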
# [5] = Clearance in cynomolgus monkey at 1 mg/kg, iv and 3 mg/kg, po after 72 hrs; assay type: ADME, organism-based, Macaca fascicularis; conditions: in vivo
# [6] = tested on: Mus musculus; assay: Increase in HDL-cholesterol level in transgenic mouse harboring human CETP/human ApoA1 gene at 30 mg/kg, po measured after 8 hrs; assay type: functional; procedure, shortened: as §1
# [7] = Oral bioavailability in cynomolgus monkey at 3 mg/kg after 72 hrs; assay type: ADME, organism-based, Macaca fascicularis; conditions: in vivo
# [8] = Clearance in Sprague-Dawley rat at 1 mg/kg, iv and 3 mg/kg, po after 72 hrs; assay type: ADME, organism-based; conditions: in vivo
# [9] = Clearance in beagle dog at 1 mg/kg, iv and 3 mg/kg, po after 72 hrs; assay type: ADME, organism-based, Canis lupus familiaris; conditions: in vivo
# [10] = tested on: aldosterone synthase mRNA; assay: Induction of aldosterone synthase mRNA level in human NCI-H295 cells by in vitro branched DNA method relative to control; assay type: cell-based; conditions: read-out: FC
# Procedure, shortened: (§2)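 Human adrenal H295 cells were assayed in vitro. CYP11B2 (aldosterone synthase) and CYP11B1 (cortisol synthase) mRNA were quantified by branched DNA, and induction was expressed relative to untreated control.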
# [11] = Oral bioavailability in beagle dog at 3 mg/kg after 72 hrs; assay type: ADME, organism-based, Canis lupus familiaris; conditions: in vivo
# [12] = tested on: cortisol synthase mRNA; assay: Induction of cortisol synthase mRNA level in human NCI-H295 cells by in vitro branched DNA method relative to control; assay type: cell-based; conditions: read-out: FC; procedure, shortened: as §2
smiles,measurement,setting,value
CCOC(=O)N1c2ccc(C(F)(F)F)cc2[C@@H](N(Cc2cc(C(F)(F)F)cc(C(F)(F)F)c2)C(=O)OC)C[C@H]1CC [TORCETRAPIB],Activity,[1],Toxic
CC[C@@H]1C[C@H](N(Cc2cc(C(F)(F)F)cc(C(F)(F)F)c2)c2nnn(C)n2)c2nc(C)ccc2N1C(=O)OC(C)C,IC50,[2],22 nM
same,bioavailability,[3],18%
same,inhibition in vivo at 30 mg/kg,[4],105%
same,clearance,[5],2.2 mL/min/kg
same,Activity,[6],147.8%
same,bioavailability,[7],32%
same,clearance,[8],16.4 mL/min/kg
CC[C@@H]1C[C@H](N(Cc2cc(C(F)(F)F)cc(C(F)(F)F)c2)c2nnnn2C)c2nc(C(F)(F)F)ccc2N1C(=O)OC(C)C (racemic),IC50,[2],> 50000 nM
CC[C@@H]1C[C@H](N(Cc2cc(Cl)cc(Cl)c2)c2nnn(C)n2)c2nc(C)ccc2N1C(=O)OC(C)C,IC50,[2],24 nM
CC[C@@H]1C[C@H](N(Cc2cc(C(F)(F)F)cc(C(F)(F)F)c2)c2nnn(C)n2)c2nc(C(F)(F)F)ccc2N1C(=O)OC1CCOCC1,IC50,[2],66 nM
CC[C@@H]1C[C@H](N(Cc2cc(C(F)(F)F)cc(C(F)(F)F)c2)c2cc(C)n[nH]2)c2nc(C(F)(F)F)ccc2N1C(=O)OC(C)C (racemic),IC50,[2],203 nM
CC(=O)N(Cc1cc(C(F)(F)F)cc(C(F)(F)F)c1)[C@H]1C[C@@H](C2CC2)N(C(=O)OC(C)C)c2ccc(C(F)(F)F)nc21 (racemic),IC50,[2],980 nM
CC[C@@H]1C[C@H](N(Cc2cc(C(F)(F)F)cc(C(F)(F)F)c2)c2nnn[nH]2)c2nc(C(F)(F)F)ccc2N1C(=O)OC(C)C (racemic),IC50,[2],> 50000 nM
CC[C@@H]1C[C@H](N(Cc2cc(C(F)(F)F)cc(C(F)(F)F)c2)C(C)=O)c2nc(C)ccc2N1C(=O)OC(C)C (racemic),IC50,[2],980 nM
CC[C@H]1C[C@@H](N(Cc2cc(C(F)(F)F)cc(C(F)(F)F)c2)c2nnn(C)n2)c2nc(C(F)(F)F)ccc2N1C(=O)OC(C)C,IC50,[2],7420 nM
CC[C@@H]1C[C@H](N(Cc2cc(C(F)(F)F)cc(C(F)(F)F)c2)c2nnn(C)n2)c2nc(N)ccc2N1C(=O)OC(C)C,IC50,[2],98 nM
CC[C@@H]1C[C@H](N(Cc2cc(C(F)(F)F)cc(C(F)(F)F)c2)c2nnn(C)n2)c2nc(C(F)(F)F)ccc2N1C(=O)OC(C)C,IC50,[2],23 nM
same,clearance,[9],1.5 mL/min/kg
same,bioavailability,[3],31%
same,fold induction,[10],10
same,inhibition in vivo at 30 mg/kg,[4],91.6%
same,clearance,[5],0.7 mL/min/kg
same,Activity,[6],134%
same,bioavailability,[11],49%
same,bioavailability,[7],18%
same,clearance,[8],5.5 mL/min/kg
same,fold induction,[12],10
CCCC(=O)N1c2ccc(C(F)(F)F)nc2[C@@H](N(Cc2cc(C(F)(F)F)cc(C(F)(F)F)c2)c2nnn(C)n2)C[C@H]1CC,IC50,[2],114 nM
